Legend:
[1] = test system: BSA-glycation mediated methylglyoxal (MG); test: Anti-glycation assay: BSA-glycation mediated methylglyoxal; assay type: biochemical, bovine; conditions: for IC50: read-out: BSA-glycation inhibition category by IC50 criteria, category in words; for BSA-glycation mediated MG % Inhibition at 500 µM: mean ± SD
Method in brief: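 Fluorescence anti-glycation assay. BSA (10 mg/mL) was in 0.1 M phosphate buffer pH 7.4 with 0.02% NaN3, and 14 mM methylglyoxal was in phosphate buffer. Test compound in DMSO was preincubated with buffer and methylglyoxal at 37°C for 2 h. BSA was then added and the mix incubated at 37°C for 1 day. Fluorescence (ex 370/em 450 nm) was read against a no-inhibitor blank. Aminoguanidine hydrochloride was the positive control. Triplicate, two independent experiments, mean ± SD.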

α-amylase = biological target: T1, α-amylase (Sus scrofa, UniProt P00690); test: Inhibitory kinetic analysis; assay type: biochemical, porcine
T1 sequence (P00690 16-511): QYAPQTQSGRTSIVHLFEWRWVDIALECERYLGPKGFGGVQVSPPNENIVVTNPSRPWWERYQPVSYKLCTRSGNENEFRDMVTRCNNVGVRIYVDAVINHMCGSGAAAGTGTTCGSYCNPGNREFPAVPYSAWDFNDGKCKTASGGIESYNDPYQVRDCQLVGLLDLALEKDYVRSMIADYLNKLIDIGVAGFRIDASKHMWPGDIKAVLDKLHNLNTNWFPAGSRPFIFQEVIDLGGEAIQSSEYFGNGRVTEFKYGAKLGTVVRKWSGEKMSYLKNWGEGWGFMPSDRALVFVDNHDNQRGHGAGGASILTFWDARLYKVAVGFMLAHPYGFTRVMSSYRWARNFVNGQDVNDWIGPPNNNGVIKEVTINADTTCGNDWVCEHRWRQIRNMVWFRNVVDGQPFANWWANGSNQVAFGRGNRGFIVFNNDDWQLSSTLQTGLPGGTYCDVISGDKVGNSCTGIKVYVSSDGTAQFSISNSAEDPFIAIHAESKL
Method in brief: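 Porcine pancreatic α-amylase (type VI-B) in phosphate buffer pH 6.0 with 0.02% NaN3. Enzyme stock was 1 mg/mL and CNP-G3 stock 0.5 mM. Test compound and enzyme were preincubated at 37°C for 10 min, then CNP-G3 was added at varied concentrations for 30 min at 37°C, read at 405 nm. Three inhibitor concentrations were used. Inhibition type came from Lineweaver–Burk plots, Ki and Kis from secondary slope and intercept plots.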

Structure (SMILES)	IC50 [1]	other results
Cl.N=C(N)NN [Aminoguanidine hydrochloride, reference compound]		BSA-glycation mediated MG % Inhibition at 500 µM [1]: 79.66%
O=C1C[C@@H](c2ccc(O)cc2)Oc2cc(O)cc(O)c21 [Compound F11, Naringenin]		BSA-glycation mediated MG % Inhibition at 500 µM [1]: 56.89%
O=c1cc(-c2ccc(O)c(O)c2)oc2c(Br)c(O)c(Br)c(O)c12 [Compound F3a, 6,8-Dibromoluteolin]	10.1 to 100 µM	Ki (α-amylase): 0.18 µM; Inhibition type, α-amylase (α-amylase; Lineweaver-Burk plot, CNP-G3): mixed-type
O=c1c(O)c(-c2ccc(O)cc2O)oc2cc(O)cc(O)c12 [Compound F6, Morin]	100 to 200 µM	

The next lines start with results.

IC50 [1]	Structure (SMILES)	other results
10.1 to 100 µM	O=c1cc(-c2ccc(O)c(O)c2)oc2cc(O)cc(O)c12 [Compound F3, Luteolin]	
10.1 to 100 µM	O=c1c(O)c(-c2ccc(O)c(O)c2)oc2cc(O)cc(O)c12 [Compound F7, Quercetin]	
10.1 to 100 µM	O=C1C[C@@H](c2ccc(O)cc2)Oc2c(Br)c(O)c(Br)c(O)c21 [Compound F11a, 6,8-Dibromonaringenin]	
10.1 to 100 µM	O=c1cc(-c2ccc(O)cc2)oc2c(Br)c(O)c(Br)c(O)c12 [Compound F2a, 6,8-Dibromoapigenin]	
